ChEMBL document CHEMBL4665845, “CRISPR-Cas9 Genome-Wide Knockout Screen Identifies Mechanism of Selective Activity of Dehydrofalcarinol in Mesenchymal Stem-like Triple-Negative Breast Cancer Cells” (2020)
Calls of active or inactive are those of the source. The rule behind the calls is not given here.

Assays:
[1] = system: MDA-MB-453; experiment: Cytotoxicity against human MDA-MB-453 cells assessed as reduction in cell viability at 0.03 to 3 uM after 48 hrs by SRB assay; format: functional, cell-based; details: dose microM 0.03-3, time 48.0 hrs
[2] = system: MDA-MB-231; experiment: Cytotoxicity against human MDA-MB-231 cells assessed as reduction in cell viability at 0.03 to 3 uM after 48 hrs by SRB assay; format: functional, cell-based; details: dose microM 0.03-3, time 48.0 hrs
[3] = system: BT-549; experiment: Growth inhibition of human BT-549 cells after 48 hrs by SRB assay; format: functional
[4] = system: MDA-MB-231; experiment: Growth inhibition of human MDA-MB-231 cells after 48 hrs by SRB assay; format: functional
Outline: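 Cells were exposed to compound for 48 h, and growth was read by sulforhodamine B staining. TGI (total growth inhibition concentration, μM) was taken from concentration–response curves, n = 3, means ± SEM. MDA-MB-231 cells were grown in IMEM with 10% FBS at 37 °C in 5% CO2.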

[5] = species on record: Homo sapiens; experiment: Selectivity index, ratio of TGI for growth inhibitor of human BT-549 to TGI for growth inhibitor of human MDA-MB-231; format: functional

| SMILES | Activity [1] | Activity [2] | TGI [3] | TGI [4] | Selectivity Index [5] |
| --- | --- | --- | --- | --- | --- |
| O=C(Nc1ccccc1)c1cc([N+](=O)[O-])ccc1Cl | inactive | inactive | – | – | – |
| C=CCCCCCC(O)/C=C/C#CC#C[C@@H](O)C=C (single isomer, unassigned) [DENDROARBOREOL B] | – | – | 1.1 µM | 0.16 µM | 6.9 |
| C=CCCCCC/C=C\CC#CC#CC(O)CC (stereo not drawn) | – | – | 7 µM | 3.3 µM | 2.1 |
| C=CCCCCC(O)/C=C/C#CC#C[C@@H](O)C=C (mixture of isomers) | – | – | 4.2 µM | 0.36 µM | 12 |
| C=CCCCCCC(O)/C=C/C#CC#CC(O)CC (mixture of isomers) | – | – | > 5 µM | 4.3 µM | – |
| CN(CCOc1ccc(CC2SC(=O)NC2=O)cc1)c1ccccn1 (stereo not drawn) | inactive | inactive | – | – | – |
| C=CCCC/C=C\[C@H](O)C#CC#C[C@H](O)C=C | – | – | 29 µM | 12 µM | 2.4 |
